# Reference: ChEMBL document CHEMBL2034822, “HPLC-ESIMS(n) profiling, isolation, structural elucidation, and evaluation of the antioxidant potential of phenolics from Paepalanthus geniculatus” (J Nat Prod, 2012)
# Calls of active or inactive are those of the source. The calls are words filed in the database; no cut-off is given here.
# Tests used:
# [1] = Antioxidant activity against ABTS radical assessed as trolox equivalents by TEAC assay; assay type: functional
# Summary of the method: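 ABTS radical cation diluted in PBS pH 7.4 to A734 0.70, equilibrated at 30 °C, then added to sample solutions in MeOH at 0.3, 0.5, 1 and 1.5 concentration. Inhibition of A734 versus MeOH blank, run in triplicate, plotted against concentration alongside Trolox standard. TEAC = Trolox concentration equivalent in capacity to 1 mM compound.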
# PC-3 [2] = assay: Cytotoxicity against human PC3 cells; assay type: cell-based
# PC-3 [3] = assay: Antioxidant activity in human PC3 cells assessed as decrease in t-BuOOH-induced ROS elevation at 1 to 10 uM incubated for 24 hrs prior to t-BuOOH-challenge measured after 30 mins by dichlorofluorescein-based flow cytometric analysis; assay type: functional, cell-based
# Summary of the method: (§1)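 PC3 cells grown in DMEM with 2 mM L-glutamine, 10% heat-inactivated FBS and 1% pen/strep at 37 °C, then exposed to compound for 24 h. Exposed to 300 μM t-BuOOH for 30 min at 37 °C, washed, resuspended at 2 × 10^5 cells/ml in HBSS with 10 μM DCFH-DA for 20 min at 37 °C. DCF read by flow cytometry (FL1-H). Mean ± SEM of three experiments in triplicate; ANOVA with Bonferroni.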
# PC-3 [4] = assay: Antioxidant activity in human PC3 cells assessed as decrease in t-BuOOH-induced ROS elevation at 10 uM incubated for 24 hrs prior to t-BuOOH-challenge measured after 30 mins by dichlorofluorescein-based flow cytometric analysis; assay type: functional, cell-based; summary of the method: as §1
Compound,Activity [1],Activity (PC-3 [2]),Activity (PC-3 [3]),Activity (PC-3 [4])
COc1cc(O[C@H]2O[C@H](CO[C@@H]3O[C@H](CO)[C@@H](O)[C@@H](O)[C@H]3O)[C@@H](O)[C@H](O)[C@H]2O)c2c(O)c3c(=O)oc(C)cc3c(OC)c2c1,0.57 mM,Non-toxic,inactive,
COc1c(O)cc2oc(-c3ccc(O)c(O)c3)c(O[C@@H]3O[C@H](CO[C@@H]4O[C@@H](C)[C@H](O)[C@@H](O)[C@H]4O)[C@@H](O)[C@H](O)[C@H]3O)c(=O)c2c1O,2.02 mM,Non-toxic,,Active
COc1c(O)cc2oc(-c3ccc(O)c(O)c3)c(O[C@@H]3O[C@H](CO)[C@@H](O)[C@H](O)[C@H]3O)c(=O)c2c1O,0.525 mM,Non-toxic,inactive,
O=c1c(O[C@@H]2O[C@H](CO)[C@@H](O)[C@H](O)[C@H]2O)c(-c2ccc(O)c(O)c2)oc2cc(O)cc(O)c12,1.78 mM,,,
COc1cc(/C=C/C(=O)OC[C@H]2O[C@@H](Oc3c(-c4ccc(O)cc4)oc4cc(O)c(OC)c(O)c4c3=O)[C@H](O)[C@@H](O)[C@@H]2O)ccc1O,0.984 mM,Non-toxic,inactive,
O=c1c(O[C@@H]2O[C@H](CO)[C@@H](O)[C@H](O)[C@H]2O)c(-c2ccc(O)cc2)oc2cc(O)cc(O)c12,1.18 mM,,,
COc1c(O)cc2oc(-c3ccc(O)cc3)c(O[C@@H]3O[C@H](COC(=O)/C=C/c4ccc(O)cc4)[C@@H](O)[C@H](O)[C@H]3O)c(=O)c2c1O,1.28 mM,Non-toxic,inactive,
COc1c(O)cc2oc(-c3ccc(O)cc3)c(O[C@@H]3O[C@H](CO[C@@H]4O[C@@H](C)[C@H](O)[C@@H](OC(C)=O)[C@H]4OC(C)=O)[C@@H](O)[C@H](O)[C@H]3O)c(=O)c2c1O,1.4 mM,Non-toxic,inactive,
COc1c(O)cc2oc(-c3ccc(O)cc3)c(O[C@@H]3O[C@H](CO[C@@H]4O[C@@H](C)[C@H](OC(C)=O)[C@@H](O)[C@H]4O)[C@@H](O)[C@H](O)[C@H]3O)c(=O)c2c1O,0.968 mM,Non-toxic,inactive,
COc1c(O)cc2oc(-c3ccc(O)c(O)c3)c(O[C@@H]3O[C@H](CO[C@@H]4O[C@@H](C)[C@H](O)[C@@H](O)[C@H]4OC(C)=O)[C@@H](O)[C@H](O)[C@H]3O)c(=O)c2c1O,1.37 mM,Non-toxic,inactive,
COc1c(O)cc2oc(-c3ccc(O)c(O)c3)c(O[C@@H]3O[C@H](CO[C@@H]4O[C@@H](C)[C@H](OC(C)=O)[C@@H](O)[C@H]4OC(C)=O)[C@@H](O)[C@H](O)[C@H]3O)c(=O)c2c1O,1.21 mM,Non-toxic,inactive,
COc1c(O)cc2oc(-c3ccc(O)cc3)c(O[C@@H]3O[C@H](CO)[C@@H](O)[C@H](O)[C@H]3O)c(=O)c2c1O,1.27 mM,Non-toxic,inactive,
O=c1c(O)c(-c2ccc(O)c(O)c2)oc2cc(O)cc(O)c12,1.87 mM,,,
COc1c(O)cc2oc(-c3ccc(O)cc3)c(O[C@@H]3O[C@H](CO[C@@H]4O[C@@H](C)[C@H](O)[C@@H](O)[C@H]4O)[C@@H](O)[C@H](O)[C@H]3O)c(=O)c2c1O,2.06 mM,Non-toxic,,Active
COc1cc2oc(-c3ccc(O)c(O)c3)c(O[C@@H]3O[C@H](CO[C@@H]4O[C@@H](C)[C@H](O)[C@@H](O)[C@H]4O)[C@@H](O)[C@H](O)[C@H]3O)c(=O)c2c(O)c1O,1.54 mM,Non-toxic,inactive,
COc1c(O)cc2oc(-c3ccc(O)cc3)c(O[C@@H]3O[C@H](CO)[C@@H](O)[C@H](O)[C@H]3O[C@@H]3O[C@@H](C)[C@H](O)[C@@H](O)[C@H]3O)c(=O)c2c1O,1.53 mM,Non-toxic,inactive,
COc1c(O)cc2oc(-c3ccc(O)cc3)c(O[C@@H]3O[C@H](CO[C@@H]4O[C@@H](C)[C@H](O)[C@@H](O)[C@H]4OC(C)=O)[C@@H](O)[C@H](O)[C@H]3O)c(=O)c2c1O,1 mM,Non-toxic,inactive,
COc1c(O)cc2oc(-c3ccc(O)c(O)c3)c(O[C@@H]3O[C@H](CO[C@@H]4O[C@@H](C)[C@H](OC(C)=O)[C@@H](O)[C@H]4O)[C@@H](O)[C@H](O)[C@H]3O)c(=O)c2c1O,2.16 mM,Non-toxic,,Active
COc1c(O)cc2oc(-c3ccc(O)cc3)c(O[C@@H]3O[C@H](COC(=O)[C@H]4[C@H](c5ccc(O)cc5)[C@H](C(=O)OC[C@H]5O[C@@H](Oc6c(-c7ccc(O)cc7)oc7cc(O)c(OC)c(O)c7c6=O)[C@H](O)[C@@H](O)[C@@H]5O)[C@H]4c4ccc(O)cc4)[C@@H](O)[C@H](O)[C@H]3O)c(=O)c2c1O [GENICULATIN],0.738 mM,Non-toxic,inactive,
COc1c2cc(O)cc(O[C@@H]3O[C@H](CO[C@@H]4O[C@H](CO)[C@@H](O)[C@H](O)[C@H]4O)[C@@H](O)[C@H](O)[C@H]3O)c2c(O)c2c(=O)oc(C)cc12,1.04 mM,Non-toxic,inactive,
COc1cc(O[C@H]2O[C@H](CO[C@H]3O[C@H](CO)[C@@H](O)[C@H](O)[C@H]3O)[C@@H](O)[C@H](O)[C@H]2O)c2c(O)c3c(=O)oc(C)cc3c(OC)c2c1,0.706 mM,Non-toxic,inactive,
COc1c2cc(O)cc(O[C@@H]3O[C@H](CO)[C@@H](O)[C@H](O)[C@H]3O)c2c(O)c2c(=O)oc(C)cc12,0.898 mM,Non-toxic,inactive,
